From paper PMC7104935 (Asian Pacific Journal of Tropical Medicine, 2015)
Values after ≈ are worked out from the molar mass of the structure shown. Values joined by “and” are separate entries in the source; they are usually repeats but may differ in a detail not shown here. Equal values may be shown once. “Also recorded” adds a separate entry of the source. Where a name gives a salt, the structure may show the parent alone. Read-outs that look alike come from different tables or passages of the source. Marks after values point to notes of the source that are not given here.

Assays:
[1] = test system: mouse hepatitis virus (MHV); experiment: microbe, parasite or virus in culture; format: cell-based, murine coronavirus; conditions: for IC50: read-out: IC50 against MHV
[2] = test system: DENV-2 New Guinea C strain; experiment: DENV-2 plaque reduction neutralization test; format: cell-based, dengue virus type 2; conditions: for Selectivity index (DENV-2): CC50/IC50, '>' values with absence of cytotoxicity; for IC50: Dengue virus, DENV2, BHK-21, read-out: IC50 against DENV-2
Method in brief: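 DENV-2 New Guinea C was propagated in C6/36 cells (L15, 3% FBS, 28 °C). 2-fold dilutions were made: extract fraction 166.67 to 0.08 μg/mL, flavonoids 500.00 to 15.63 μg/mL. Each was preincubated 1 h with 90 PFU, then adsorbed 1 h at 37 °C on BHK-21 monolayers (RPMI-1640, 10% FBS). Plates had 1% carboxymethylcellulose overlay for 6 d, then crystal violet plaque count. Run in duplicate, with mAb 3H5 as positive control. IC50 came from % plaque reduction curves.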

[3] = MTT cell viability and proliferation assay, BHK-21 cells; format: cell-based, baby hamster; conditions: hamster, BHK-21 cells (monolayers)
Method in brief: (§1)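 BHK-21 monolayers were exposed to test compound for 48 h at 37 °C, 5% CO2, at the concentrations used in neutralization tests. MTT was added for 4 h, then 100 g/L SDS in 0.01 mol/L HCl overnight in the dark at room temperature. OD was read at 570 nm. Inhibition rate was taken relative to solvent-treated cells, and CC50 came from the concentration plot. Experiments were repeated; mean and standard deviation reported.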

HSV-1 = conditions: cited from earlier work
in vitro = conditions: mouse
BHK-21 cells = experiment: MTT cell viability and proliferation assay, BHK-21 cells; format: cell-based, baby hamster; conditions: at concentrations tested in PRNT
Method in brief: as §1

| SMILES | Duration of inhibition of viral infectivity [1] | IC50 against MHV [1] | MHV inhibition [1] | MIC, anti-MHV activity [1] | Selectivity index (MHV) [1] | IC50 ([1]; Murine coronavirus) | MIC ([1]; Murine coronavirus, read-out: MIC, anti-MHV activity) | Cytotoxicity on CCL9.1 cells (CCL9.1 cells) | IC50 ([1]; Murine coronavirus, 1 h) | Selectivity index (DENV-2) [2] | IC50 [2] | CC50 at 48 h [3] | CC50 (CCL9.1 cells; mouse) | Activity on HSV-1 among flavonoids (HSV-1) | CC50 (in vitro) | Antiviral activity against MHV [1] | Cytotoxicity to BHK cells (BHK-21 cells) | Anti-DENV-2 activity ([2]; PRNT, 500.00 down to 15.63 μg/mL) |
| --- | --- | --- | --- | --- | --- | --- | --- | --- | --- | --- | --- | --- | --- | --- | --- | --- | --- | --- |
| CN(C)CCCSc1ccccc1NC(=O)/C=C/c1ccccc1 [Cinanserin, cinanserin hydrochloride] | 2 days | 62.50 µg/mL | no viral inhibition; also recorded: could not inhibit MHV | 62.50 µg/mL and 62.5 µg/mL | >4.00 ^c and >2.00 ^c | 31.2 µg/mL | 31.2 µg/mL | minimal or no cytotoxicity |  |  |  |  |  |  |  |  |  |  |
| O=c1c(O)c(-c2ccc(O)c(O)c2)oc2cc(O)cc(O)c12 [Quercetin, quercetin] | up to 6 d |  |  |  | 0.93 |  |  |  | 125 µg/mL (≈ 414 µM) | 0.88 | 177 µg/mL (≈ 585 µM) | 155 µg/mL (≈ 514 µM) | 116.52 µg/mL (≈ 386 µM) | highest activity | 116 µg/mL (≈ 385 µM) |  |  |  |
| C[C@@H]1O[C@@H](Oc2c(-c3ccc(O)c(O)c3)oc3cc(O)cc(O)c3c2=O)[C@H](O)[C@H](O)[C@H]1O [Quercitrin, quercetin-3-L-rhamnoside] |  | NIL |  |  |  |  |  |  |  | >1.07 ^c | 467 µg/mL (≈ 1040 µM) |  |  |  |  | did not exhibit antiviral activity | did not cause cytotoxicity |  |
| C[C@@H]1O[C@@H](OC[C@H]2O[C@@H](Oc3c(-c4ccc(O)c(O)c4)oc4cc(O)cc(O)c4c3=O)[C@H](O)[C@@H](O)[C@@H]2O)[C@H](O)[C@H](O)[C@H]1O [Rutin, quercetin-3-rutinoside] |  | NIL |  |  |  |  |  |  |  |  |  |  |  | no effect at all |  | did not exhibit antiviral activity | without cytotoxicity | no anti-DENV-2 activity was detected |
